From PubChem
PLC-beta3 inh: blocks human PLC-beta3 enzyme activity | Purified PLC-beta3, fluorogenic substrate, fluorescence | actives 0.18% (n = 370,000) | inhibition, % at 12.2 µM | AID 720704 | Q01970;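 also: 0% = median of compound wells on plate and 100% = full blocker control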
UCH37 DUB inh: blocks the human deubiquitinase UCH37. Q9Y5K5. purified proteasome/UCH37, Ub-AMC cleavage fluorescence. inhibition, % (no concentration beside the values). actives 0.33% (n = 330,000). AID 588478;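 active = mean inhibition over replicate wells above about 20%, limit read from the data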;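 also: 0% = compound-free wells with enzyme and 100% = wells lacking proteasome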
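Assay system: Proteasome-bound UCH37. Buffer or medium: pH 7.4 Tris-HCl (50 mM) with ovalbumin, ATP-MgCl2, DTT. Incubation: 30 min preincubation with enzyme, 25 min cleavage at room temperature. Measured by: fluorescence, ex 355 nm, em 460 nm. Read-out basis: percent inhibition. Control set: wells without proteasome as full block, compound-free enzyme plus substrate as uninhibited.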
Rpn11 block: Rpn11 (human) deubiquitinase inhibition | O00487 | actives 0.59% (n = 360,000) | AID 588493 | inhibition, % at 20 µM | human 26S proteasome, Ub4-pepOG fluorescence polarization; 20S core pre-blocked with epoxomicin;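 active = inhibition at 20 µM, scaled to each plate's controls, above about 33%, limit read from the data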
Target sequence (O00487 whole entry, looked up): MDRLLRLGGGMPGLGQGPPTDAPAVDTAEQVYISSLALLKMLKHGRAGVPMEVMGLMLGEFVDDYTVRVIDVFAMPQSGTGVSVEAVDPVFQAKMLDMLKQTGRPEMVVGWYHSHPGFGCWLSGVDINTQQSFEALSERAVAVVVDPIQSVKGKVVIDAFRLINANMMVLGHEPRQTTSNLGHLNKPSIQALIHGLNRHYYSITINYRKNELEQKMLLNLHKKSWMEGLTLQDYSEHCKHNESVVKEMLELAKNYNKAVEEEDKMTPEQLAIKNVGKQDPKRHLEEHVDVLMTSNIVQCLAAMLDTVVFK
PLC-gamma1 inh: inhibitors of human phospholipase C gamma1. P19174. purified PLC-gamma1, fluorogenic substrate, fluorescence. inhibition, % at 12.2 µM. actives 0.84% (n = 370,000); in the data active = inhibition above about 9.5%
PLCg1 ctr: PLC-gamma1 inhibition, counter-screen for PLC-beta3 hits; inhibition, % at 12.3 µM; purified PLC-gamma1, fluorogenic substrate, fluorescence; shares compounds with PLC-gamma1 inh; actives 3.1% (n = 3,300); AID 743258; in the data active = inhibition above about 9.5%
PLCbeta3 conf: confirmation of human PLC-beta3 inhibitors; inhibition, % at 12.3 µM; shares compounds with PLC-gamma1 inh; AID 743261; purified PLC-beta3, fluorogenic substrate fluorescence; actives 1% (n = 3,300)
* hit, by the source's call; x = no result shown. An excerpt weighted towards active compounds, which were near 1.7% of everything screened. Rule as the data show it, unless noted: active = inhibition above about 11%; inactive = the rest.

SMILES	PLC-beta3 inh	UCH37 DUB inh	Rpn11 block	PLC-gamma1 inh	PLCg1 ctr	PLCbeta3 conf
Cc1nnc(N/N=C/c2cccc(OCc3ccc(Cl)c(Cl)c3)c2)n1N	11*	x	15	13*	-21	-13
CCn1c2ccccc2c2cc(NC(=O)CC(C)=NNC(=O)c3ccccc3N)ccc21	x	-200	x	x	x	x
CC1(C(=O)NCc2cccc(C(F)(F)F)c2)CCN1Cc1ccc(-c2ccccc2)o1 (stereo not drawn)	-1	x	1	9.6*	-1	-2
CC(=O)N1C[C@@H](c2c[nH]c3ccccc23)C=C[C@H]1C(=O)NS(=O)(=O)c1ccc(C)cc1	-17	x	x	53*	48*	-16
O=C(N[C@@H](Cc1ccccc1)C(=O)NC1CC1)c1ccc(Cl)cc1	-3	3	-5	10*	0	1
Cc1nc(C(=NO)C(N)=O)cs1	x	2	x	x	x	x
Cc1cc(-c2nc(C)c(C(=O)NNS(=O)(=O)c3cccc(C(F)(F)F)c3)s2)no1	2	6	-3	11*	-2	-1
CCOc1ccc(NS(=O)(=O)c2ccc(NC(=S)NC(=O)C(C)C)cc2)cc1	2	2	23	2	x	x
CC(=O)Nc1ccc(NS(=O)(=O)c2cc(Cl)ccc2Cl)cc1	-4	1	-8	9.7*	-3	0
Cc1cc(=O)[nH]c(NN=C/C=C/c2ccccc2)n1	x	8	x	x	x	x
COc1cc(C23CCCN(CCC(C(C)(C)C)C2)C32OCCO2)cc(OC)c1OC (stereo not drawn)	2	x	x	11*	2	4
O=C1CC(c2ccc3c(c2)OCO3)c2cc3c(cc2N1)OCO3 (stereo not drawn)	-4	0	-5	-4	x	x
COCC(=O)Nc1ccccc1C(=O)Nc1ccc(OC)cc1	1	3	1	11*	-7	-1
O=C(CCCOc1ccc(Cl)cc1Cl)NN=Cc1ccccc1O	x	-1	x	x	x	x
O=C(Nc1ccc([N+](=O)[O-])cc1)Nn1cnnc1	4	10	-1	12*	-3	-3
Cc1ccc(CN2CCC(c3cc(-c4ccc(Cl)cc4)n[nH]3)CC2)cc1	-2	5	1	11*	-3	-5
O=C(Cc1ccc(F)cc1)Nc1ccc(F)c([N+](=O)[O-])c1	4	-1	4	9.8*	-2	2
Nc1nonc1-n1nnc(C(=O)NN=Cc2ccccc2F)c1CN1CCc2ccccc21	x	5	x	x	x	x
CCCOc1ccc(C2/C(=C(/O)c3ccccc3)C(=O)C(=O)N2CCCN(C)C)cc1OC (stereo not drawn)	-1	4	0	-1	x	x
Cc1ccc(NC(=O)COC(=O)CN2C(=O)C3CCCCC3C2=O)cc1S(=O)(=O)N1CCOCC1 (stereo not drawn)	-2	3	-3	2	x	x
CCc1cc2c(SCC(=O)Nc3ccc(Cl)cn3)ncnc2s1	1	x	5	1	x	x
CC(C)(CO)Cc1cc(C(C)(C)C)c(O)c(C(C)(C)C)c1	4	2	-4	11*	-7	-4
Cc1nn(CC(=O)N2CCOCC2)c(=O)c2nn(-c3ccccc3)c(C)c12	-2	2	1	1	x	x
O=C(Nc1cccc(O)c1)c1ccc(S(=O)(=O)N2CCCCCC2)cc1	-2	-1	-2	11*	1	-4
CCCSc1nnc(-c2cccc(S(=O)(=O)N(C)C)c2)n1-c1cc(OC)ccc1OC	2	1	2	2	x	x
SMILES	PLC-beta3 inh	UCH37 DUB inh	Rpn11 block	PLC-gamma1 inh	PLCg1 ctr	PLCbeta3 conf
Cc1ccc(C)c(NC(=O)CN(C)C(=O)c2ccc(S(=O)(=O)N(C)c3ccccc3)cc2)c1	0	0	4	1	x	x
CCOc1ccc(OCCCC(=O)NNC(=O)c2ccncc2)cc1	7	2	2	15*	8	2
O=C(/C=C/c1cccc([N+](=O)[O-])c1)NCc1cccnc1	11*	1	-3	3	-6	0
CCn1nnnc1SCC(=O)N1CCCc2ccccc21	11*	3	0	-1	0	3
CC(=O)N(Cc1cccnc1)c1cccc(-c2nc3ccccc3s2)c1	-3	0	-2	9.8*	-5	-6
O=C(CCCN1C(=O)/C(=C/c2ccccc2Cl)SC1=S)NNC(=O)c1ccncc1	-1	6	-2	-1	x	x
CC(C)OC(=O)c1ccccc1C(=O)c1ccc(N)c([N+](=O)[O-])c1	3	5	-3	9.8*	-3	0
COC(=O)C1=C(C)N(Cc2ccccc2C(F)(F)F)C(=NCc2ccc3c(c2)OCO3)NC1c1cccc(Cl)c1 (stereo not drawn)	3	x	x	12*	-2	-4
COc1ccc(Br)cc1C=NNC(=O)c1cccc(S(=O)(=O)N2CCOCC2)c1	x	3	x	x	x	x
C[n+]1cccc(C=NNc2nc(Cl)c(C#N)c(Cl)c2Cl)c1	x	15	x	x	x	x
COc1cc(C=C2C(=O)C=CC2=O)ccc1O	16*	x	x	30*	0	2
Cc1ccc(SCc2cc(=O)n(C)[nH]2)cc1	6	3	6	11*	-2	-3
CCN(C(=O)COC(=O)c1ccc(OCc2c(C)noc2C)cc1)c1ccccc1	2	7	3	14*	-1	0
Cc1onc(-c2ccccc2)c1CNS(=O)(=O)c1cccc(Cl)c1	6	2	7	11*	-6	1
O=C(NN=Cc1ccc(-c2ccccc2[N+](=O)[O-])o1)c1cccnc1	x	20	x	x	x	x
O=c1oc2ccccc2c(O)c1C=NCc1ccccn1	9	-6	-5	12*	1	1
O=C(CSCc1ccccc1)Nc1cccc(F)c1	9	6	-4	11*	4	8
O=C(O)CNC(=O)C1(NC(=O)OCc2ccccc2)CCCC1	17*	2	1	8	-3	0
CCOc1ccccc1OCC(=O)NC1CCCCC1	4	-1	-1	11*	-3	0
CC1CCC(C(C)C)C(OCC(O)CN2CCCC(C)C2)C1 (stereo not drawn)	-2	2	0	3	x	x
COc1ccc(CNC(=O)CC(C)=NNC(=O)COc2ccc(Br)cc2)cc1	x	5	x	x	x	x
CCN(CC)S(=O)(=O)c1cccc(-c2nnc(SCC(N)=O)n2CCc2ccccc2)c1	7	0	-8	12*	7	4
CCCCc1ccc(-c2csc(/C(C#N)=C/c3ccco3)n2)cc1	-7	1	14	-8	x	x
COC(=O)C12OCC34C(CC5C(C)=C(O)C(=O)CC5(C)C3C(O)C1O)OC(=O)C(OC(=O)C=C(C)C)C24 (stereo not drawn)	7	x	3	12*	-2	-6
Cc1cc(C=Nn2cnnc2)c(C)n1-c1ccc2c(c1)OCO2	x	6	x	x	x	x
Cc1ccsc1/C=N/NC(=O)C1CC(=O)N(c2ccccc2)C1 (stereo not drawn)	11*	x	-12	3	4	3
COc1ccc(OCC(=O)NN=Cc2cccn2-c2cccc(C(=O)O)c2)cc1	x	12	x	x	x	x
COc1cccc(NC(=O)N2CCN(c3nnnn3-c3ccccc3)CC2)c1	5	4	5	10*	5	0
